# Results: ChEMBL document CHEMBL1128674, “Evaluation of physicochemical parameters important to the oral bioavailability of peptide-like compounds: implications for the synthesis of renin inhibitors” (J Med Chem, 1995)
# Columns and labels:
# [1] = Partition coefficient (logP); format: physicochemical; details: octanol/water
# Procedure, shortened: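 Log P obtained by a correlation method at pH 6.5.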
# [2] = Acid dissociation constant of the compound; format: ADME
SMILES,logP [1],pKa [2]
CC(C)C[C@H](O)[C@H](O)[C@H](CC1CCCCC1)NC(=O)CN,1.52,7.5
CC(C)C[C@H](O)[C@H](O)[C@H](CC1CCCCC1)NC(=O)[C@H](Cc1csc(N)n1)NC(=O)[C@H](Cc1ccccc1)NS(=O)(=O)N1CCN(C(=O)CCC(=O)O)CC1,2.03,5.9
CC(C)C[C@H](O)[C@H](O)[C@@H](N)CC1CCCCC1,1.86,
CC(C)C[C@H](O)[C@H](O)[C@H](CC1CCCCC1)NC(=O)C[C@@H](NC(=O)OC(C)(C)C)C(=O)O,2.06,4.7
CC(C)C[C@H](O)[C@H](O)[C@H](CC1CCCCC1)NC(=O)/C=C/c1ccccc1,3.61,

# Continued, values first:
logP [1],pKa [2],SMILES
4.9,,CCCC[C@H](NC(=O)[C@H](Cc1ccccc1)n1cccc1)C(=O)N[C@@H](CC1CCCCC1)[C@@H](O)[C@@H](O)CC(C)C
3.01,,CC(C)C[C@H](O)[C@H](O)[C@H](CC1CCCCC1)NC(=O)[C@H](Cc1csc(N)n1)NC(=O)[C@H](Cc1ccccc1)NS(=O)(=O)N1CCOCC1
4.66,,CC(C)C[C@H](O)[C@H](O)[C@H](CC1CCCCC1)NC(=O)CCCCCc1ccccc1
